“Also recorded” adds a separate entry of the source.
Tests used:
Assay type in all cases: in vivo, human
[1] = Plasma pharmacokinetics, non-compartmental analysis; settings: for AUC / Cmax / Vd/F / half-life / Tmax / AUC(0-t): human, plasma, oral; for Vd/F: Vss/F, Amean (range); for AUC(0-t): AUC0–12, Gmean (range)
[2] = test system: tumour glucose uptake; test: Metabolic response by FDG-PET; settings: day 35
Outline: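 FDG-PET was done at screening in solid-tumour patients with RECIST-measurable lesions and in all lymphoma patients. Percentage change in SUVmax from baseline was calculated. Metabolic response was defined as an SUVmax decrease >25% per EORTC criteria.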

[3] = test system: phosphorylation levels of 4E-BP1 on threonine^37/46 in peripheral blood mononuclear cells (PBMCs); test: 4E-BP1 phosphorylation in PBMCs; settings: 2 h post dose, MTD cohort (90 mg)
Outline: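 Adult patients with refractory advanced solid tumours or lymphoma got one oral dose on day 1, then continuous twice-daily dosing from one week later. They fasted at least 1 h before and after each dose. PBMCs were taken pre-dose and 2, 8 and 24 h post dose on day 1. Antibodies to the phosphorylated forms were used: AKT Ser473 by mesoscale detection, 4E-BP1 Thr37/46 by FACS.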

[4] = test system: advanced solid tumours or lymphomas; test: Tumour response by RECIST v1.0
Outline: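 Patients got a single oral dose on day 1, then continuous twice-daily dosing until disease progression or unmanageable toxicity. Baseline RECIST assessment used CT or MRI of chest, abdomen and pelvis before treatment, repeated every 8 weeks.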

[5] = Urine pharmacokinetics after single dose; settings: for CL renal: human, urine, oral, CLR, Amean (n) (range); for fe (0–24), dose fraction excreted unchanged in the urine, Amean (n) (range): zero to 24 h post dose
[6] = test system: pAKT, p4E-BP1 and pS6 in tumour biopsies; test: Immunohistochemistry of paired pre- and post-dose tumour biopsies; settings: two patients with baseline and post-dose tumour sample
[7] = 90 mg, single dose, 90 mg tablet (n=11)
[8] = 120 mg, single dose, 120 mg tablet (n=10)

COc1ccc(-c2ccc3c(N4CCOC[C@@H]4C)nc(N4CCOC[C@@H]4C)nc3n2)cc1CO [AZD8055]
AUC ([1]; 60 mg, AUCss, Gmean (n) (range), following BID dosing, 60 mg BID tablet): 178 ng·h/mL
Cmax ([1]; 60 mg, Cmax ss, Gmean (n) (range), following BID dosing, 60 mg BID tablet): 82.8 ng/mL
Cmax ([1]; 60 mg, Cmax, Gmean (range), single dose, 60 mg tablet (n=7)): 57.1 ng/mL
Vd/F ([1]; 60 mg, single dose, 60 mg tablet (n=7)): 1770 L
half-life ([1]; 60 mg, t1/2, Amean (range), single dose, 60 mg tablet (n=7)): 2.37 h
half-life ([1]; 60 mg, t1/2 ss, Amean (n) (range), following BID dosing, 60 mg BID tablet): 2.81 h
Tmax ([1]; 60 mg, tmax ss, Median (n) (range), following BID dosing, 60 mg BID tablet): 1 h
Tmax ([1]; 60 mg, tmax, Median (range), single dose, 60 mg tablet (n=7)): 0.5 h
Cmax ([1]; 90 mg): 70.1 ng/mL
half-life ([1]; 90 mg): 2.36 h
AUC(0-t) [1, 7]: 130 ng·h/mL
AUC ([1]; 90 mg, AUC, Gmean (range), single dose, 90 mg tablet (n=11)): 134 ng·h/mL
AUC ([1]; 90 mg, AUCss, Gmean (n) (range), following BID dosing, 90 mg BID tablet): 122 ng·h/mL
Cmax ([1]; 90 mg, Cmax ss, Gmean (n) (range), following BID dosing, 90 mg BID tablet): 70 ng/mL
Vd/F [1, 7]: 2450 L
half-life ([1]; 90 mg, t1/2 ss, Amean (n) (range), following BID dosing, 90 mg BID tablet): 2.63 h
Tmax ([1]; 90 mg, tmax ss, Median (n) (range), following BID dosing, 90 mg BID tablet): 0.5 h
Tmax ([1]; 90 mg, tmax, Median (range), single dose, 90 mg tablet (n=11), MTD): 0.5 h
AUC(0-t) [1, 8]: 280 ng·h/mL
AUC ([1]; 120 mg, AUC, Gmean (range), single dose, 120 mg tablet (n=10)): 294 ng·h/mL
AUC ([1]; 120 mg, AUCss, Gmean (n) (range), following BID dosing, 120 mg BID tablet): 501 ng·h/mL
Cmax ([1]; 120 mg, Cmax ss, Gmean (n) (range), following BID dosing, 120 mg BID tablet): 355 ng/mL
Cmax ([1]; 120 mg, Cmax, Gmean (range), single dose, 120 mg tablet (n=10)): 177 ng/mL
Vd/F [1, 8]: 1370 L
half-life ([1]; 120 mg, t1/2, Amean (range), single dose, 120 mg tablet (n=10)): 3.14 h
half-life ([1]; 120 mg, t1/2 ss, Amean (n) (range), following BID dosing, 120 mg BID tablet): 2.45 h
Tmax ([1]; 120 mg, tmax ss, Median (n) (range), following BID dosing, 120 mg BID tablet): 0.5 h
Tmax ([1]; 120 mg, tmax, Median (range), single dose, 120 mg tablet (n=10)): 0.5 h
half-life ([1]; mean t1/2, single and multiple doses across all cohorts): 1.7 to 3.1 h
Tmax ([1]; median tmax, single and multiple doses across all cohorts): ~0.5 h
Oral bioavailability ([1]; oral dosing in patients): orally bioavailable
tmax, Median (range) ([1]; single dose, 90 mg tablet (n=11), MTD): 1.00 (0.25–4) h
Dose proportionality of exposure ([1]; single dosing, all cohorts): proportional increases in exposure with increasing dose
Patients with partial metabolic response by FDG-PET (decrease in SUVmax>25%) ([2]; 40 mg tablet BID): 2/5
Patients with partial metabolic response by FDG-PET (decrease in SUVmax>25%) ([2]; 60 mg BID): 2/5
Patients with partial metabolic response by FDG-PET (decrease in SUVmax>25%) ([2]; 90 mg BID): 1/7
Patients with partial metabolic response by FDG-PET (decrease in SUVmax>25%) ([2]; 120 mg BID): 3/9
Patients with transient decrease in p4E-BP1 in PBMC [3]: 2/5
Patients with stable disease for ⩾4 months ([4]; 10 mg BID): 1/5
Patients with stable disease for ⩾4 months ([4]; 60 mg BID): 1/7
Patients with stable disease for ⩾4 months ([4]; 90 mg BID): 1/11
Patients with stable disease for ⩾4 months ([4]; all cohorts): Seven
RECIST complete or partial responses ([4]; all cohorts): no RECIST responses were seen; also recorded: No complete or partial responses were observed
Duration of stable disease, range ([4]; seven patients with stable disease for ⩾4 months): 115 to 398 days
Dose excreted unchanged in the urine ([5]; all dose levels, first 24 h following the single dose): < 0.25%
CL renal ([5]; 10 mg, single dose, 10 mg solution): 1.95 mL/min
CL renal ([5]; 20 mg, single dose, 20 mg solution): 1.29 mL/min
CL renal ([5]; 40 mg, single dose, 40 mg solution): 1.78 mL/min
CL renal ([5]; 40 mg, single dose, 40 mg tablet): 3.68 mL/min
CL renal ([5]; 60 mg, single dose, 60 mg tablet): 2.67 mL/min
CL renal ([5]; 90 mg, single dose, 90 mg tablet): 1.75 mL/min
CL renal ([5]; 120 mg, single dose, 120 mg tablet): 1.68 mL/min
Renal clearance ([5]; single dose): low renal clearance
fe (0–24), dose fraction excreted unchanged in the urine, Amean (n) (range) ([5]; single dose, 10 mg solution): 0.0248 (4) (0.0121–0.0438) %
fe (0–24), dose fraction excreted unchanged in the urine, Amean (n) (range) ([5]; single dose, 20 mg solution): 0.0114 (3) (0.00512–0.0207) %
fe (0–24), dose fraction excreted unchanged in the urine, Amean (n) (range) ([5]; single dose, 40 mg solution): 0.0227 (5) (0.00907–0.0423) %
fe (0–24), dose fraction excreted unchanged in the urine, Amean (n) (range) ([5]; single dose, 40 mg tablet): 0.0881 (6) (0.0043–0.224) %
fe (0–24), dose fraction excreted unchanged in the urine, Amean (n) (range) ([5]; single dose, 60 mg tablet): 0.0222 (7) (0.00289–0.0712) %
fe (0–24), dose fraction excreted unchanged in the urine, Amean (n) (range) ([5]; single dose, 90 mg tablet): 0.0231 (9) (0.00155–0.0704) %
fe (0–24), dose fraction excreted unchanged in the urine, Amean (n) (range) ([5]; single dose, 120 mg tablet): 0.0375 (7) (0.00237–0.151) %
Biomarker modulation for pAKT, p4E-BP1 and pS6 in tumour samples [6]: did not show conclusive evidence of biomarker modulation

Source: article PMC3461162 (British Journal of Cancer, 2012)
